# Calls of active or inactive are those of the source. The calls are words filed in the database; no cut-off is given here.
# Legend:
# [1] = test system: Mus musculus; assay: Anticonvulsant activity determined at 30 minutes after the administration of compound using MES test. (+++ = activity at 30 mg/kg); type: functional, organism-based; set-up: dose 30 mg/kg
# Method in brief: (§1)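 Male CF-1 albino mice (18-25 g) dosed intraperitoneally at 30, 100 or 300 mg/kg. Protection against maximal electroshock-induced seizures was scored 30 min or 4 h after dosing.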
# [2] = test system: Mus musculus; assay: Anticonvulsant activity determined at 30 minutes after the administration of compound using sc Ptz test. (+++ = activity at 30 mg/kg); type: functional, organism-based; set-up: dose 30 mg/kg
# Method in brief: (§2)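 Male CF-1 mice (18-25 g) dosed ip at 30, 100 or 300 mg/kg. Pentylenetetrazol in 0.9% NaCl was injected sc at 0.01 mL/g. Tests were run 30 min or 4 h after dosing.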
# [3] = test system: Mus musculus; assay: Anticonvulsant activity determined at 4 hours after the administration of compound using MES test.(++= signify activity at 100 mg/kg); type: functional, organism-based; set-up: dose 100 mg/kg; method in brief: as §1
# [4] = test system: Mus musculus; assay: Anticonvulsant activity determined at 4 hours after the administration of compound using sc Ptz test. (- denotes activity at 300 mg/kg); type: functional, organism-based; set-up: dose 300 mg/kg; method in brief: as §2
# [5] = test system: Rattus norvegicus; assay: Anticonvulsant activity was determined in rats at a dose of 30 mg/kg after 1 hour by MES test. (++++ denotes activity in 75-100% of administered animals); type: functional, organism-based; set-up: dose 30 mg/kg
# [6] = test system: Rattus norvegicus; assay: Anticonvulsant activity was determined in rats at a dose of 30 mg/kg after 2 hour by MES test. (++++ denotes activity in 75-100% of administered animals); type: functional, organism-based; set-up: dose 30 mg/kg
# [7] = test system: Rattus norvegicus; assay: Anticonvulsant activity was determined in rats at a dose of 30 mg/kg after 30 minutes by MES test. (++++ denotes activity in 75-100% of administered animals); type: functional, organism-based; set-up: dose 30 mg/kg
# [8] = test system: Rattus norvegicus; assay: Anticonvulsant activity was determined in rats at a dose of 30 mg/kg after 4 hour by MES test. (++ denotes activity in 25-50% of administered animals).; type: functional, organism-based; set-up: dose 30 mg/kg
# [9] = test system: Rattus norvegicus; assay: Anticonvulsant activity was determined in rats at a dose of 30 mg/kg after 15 minutes by MES test. (++++ denotes activity in 75-100% of administered animals); type: functional, organism-based; set-up: dose 30 mg/kg
# [10] = test system: Rattus norvegicus; assay: (§3) Toxicity was determined in rats at a dose of 30 mg/kg after 4 hour. (- denotes no activity in administered animals).; type: functional, organism-based; set-up: dose 30 mg/kg
# Method in brief: (§4)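 Male Sprague-Dawley rats given a single oral dose of 30 mg/kg and assessed for toxicity 4 h after dosing, with at least four animals per time point. Score is the fraction of animals affected (+ 0-25%); - means no toxicity.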
# [11] = Apparent IC50 value by [3H]batrachotoxinin-A-20-alpha-benzoate-binding test performed in rat brain synaptosomes; type: subcellular
# Method in brief: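 Rat brain synaptosomes, about 400 µg protein per assay, incubated 2 h at 37 °C, pH 7.4, in choline chloride/HEPES/glucose/KCl medium with 10 nM [³H]batrachotoxinin-A-20α-benzoate and scorpion venom. Stopped with cold-free choline chloride/HEPES/CaCl₂/MgSO₄ washes, filtered on GF/B, bound radioactivity counted. Protein by Bradford. Apparent IC50 from quadruplicate measurements, mean ± SD.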
# [12] = Neurotoxicity determined at 30 minutes after the administration of compound by rotarod test.(++= signify activity at 100 mg/kg); type: toxicity, organism-based; set-up: dose 100 mg/kg; settings: mouse, in vivo, 0.5 h
# Method in brief: (§5)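 Male CF-1 mice dosed ip at 30, 100 or 300 mg/kg and tested 30 min or 4 h later on a 1-in. knurled rod turning at 6 rpm. A deficit was failure to stay on the rod for 1 min in each of three trials. Coding: ++ 100, + 300 mg/kg; - means none at 300 mg/kg.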
# [13] = Neurotoxicity determined at 4 hours after the administration of compound by rotarod test (++= signify activity at 100 mg/kg); type: toxicity, organism-based; set-up: dose 100 mg/kg; settings: mouse, in vivo; method in brief: as §5
# [14] = test system: Rattus norvegicus; assay: Anticonvulsant ED50 activity by MES test in rats dosed orally; type: functional; settings: po
# Method in brief: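 Male Sprague-Dawley rats (100-150 g) dosed orally. ED50 is the dose protecting 50% of animals against maximal electroshock-induced seizures. […]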
# [15] = test system: Mus musculus; assay: Anticonvulsant activity determined at 30 minutes after the administration of compound using MES test. (++= signify activity at 100 mg/kg); type: functional, organism-based; set-up: dose 100 mg/kg; method in brief: as §1
# [16] = test system: Rattus norvegicus; assay: Anticonvulsant activity was determined in rats at a dose of 30 mg/kg after 1 hour by MES test. (+ denotes activity in 0-25% of administered animals).; type: functional, organism-based; set-up: dose 30 mg/kg
# [17] = test system: Rattus norvegicus; assay: Anticonvulsant activity was determined in rats at a dose of 30 mg/kg after 4 hour by MES test. (+ denotes activity in 0-25% of administered animals).; type: functional, organism-based; set-up: dose 30 mg/kg
# [18] = test system: Rattus norvegicus; assay: Toxicity was determined in rats at a dose of 30 mg/kg after 4 hour. (+ denotes activity in 0-25% of administered animals).; type: functional, organism-based; set-up: dose 30 mg/kg; method in brief: as §4
# [19] = Neurotoxicity determined at 30 minutes after the administration of compound by rotarod test.(- denotes activity at 300 mg/kg); type: toxicity, organism-based; set-up: dose 300 mg/kg; settings: mouse, in vivo, 0.5 h; method in brief: as §5
# [20] = Neurotoxicity determined at 4 hours after the administration of compound by rotarod test (- denotes activity at 300 mg/kg); type: toxicity, organism-based; set-up: dose 300 mg/kg; settings: mouse, in vivo; method in brief: as §5
# [21] = test system: Mus musculus; assay: Anticonvulsant activity determined at 30 minutes after the administration of compound using MES test.(++= signify activity at 100 mg/kg); type: functional, organism-based; set-up: dose 100 mg/kg; method in brief: as §1
# [22] = test system: Rattus norvegicus; assay: Anticonvulsant activity was determined in rats at a dose of 30 mg/kg after 1 hour by MES test. (++ denotes activity in 25-50% of administered animals).; type: functional, organism-based; set-up: dose 30 mg/kg
# [23] = test system: Rattus norvegicus; assay: Anticonvulsant activity was determined in rats at a dose of 30 mg/kg after 2 hour by MES test. (+ denotes activity in 0-25% of administered animals).; type: functional, organism-based; set-up: dose 30 mg/kg
# [24] = Neurotoxicity determined at 4 hours after the administration of compound by rotarod test(- denotes activity at 300 mg/kg); type: toxicity, organism-based; set-up: dose 300 mg/kg; settings: mouse, in vivo; method in brief: as §5
# [25] = test system: Mus musculus; assay: Anticonvulsant activity determined at 4 hours after the administration of compound using MES test. (++= signify activity at 100 mg/kg); type: functional, organism-based; set-up: dose 100 mg/kg; method in brief: as §1
# [26] = Neurotoxicity determined at 30 minutes after the administration of compound by rotarod test. (+ = signify activity at 300 mg/kg); type: toxicity, organism-based; set-up: dose 300 mg/kg; settings: mouse, in vivo, 0.5 h; method in brief: as §5
# [27] = as §3; type: organism-based; set-up: dose 30 mg/kg; settings: rat, in vivo; method in brief: as §4
# [28] = test system: Rattus norvegicus; assay: Anticonvulsant activity was determined in rats at a dose of 30 mg/kg after 4 hour by MES test. (++++ denotes activity in 75-100% of administered animals); type: functional, organism-based; set-up: dose 30 mg/kg
Compound,Activity [3],Activity [9],IC50 [11] [nM],ED50 [14] [µmol/kg],Activity [19],Activity [20],Activity [24],Activity [27],further results
Cc1cccc(C)c1N1C(=O)c2ccc(N)cc2C1=O,Active,Active,110,25.3,,,,,Activity [1]: Active; Activity [2]: Active; Activity [4]: inactive; Activity [5]: Active; Activity [6]: Active; Activity [7]: Active; Activity [8]: Weak activity; Activity [10]: Not toxic; Activity [12]: Active; Activity [13]: Active
O=C1NC(=O)C(c2ccccc2)(c2ccccc2)N1 [PHENYTOIN],,,860,121,,,,,
Cc1cccc(C)c1N1C(=O)c2ccc(O)cc2C1=O,activity in 0-25% of administered animals,,1860,369,activity in 0-25% of administered animals,activity in 0-25% of administered animals,,,Activity [15]: activity in 0-25% of administered animals; Activity [16]: activity in 0-25% of administered animals; Activity [17]: activity in 0-25% of administered animals; Activity [18]: activity in 0-25% of administered animals
Cc1cccc(C)c1N1C(=O)c2ccccc2C1=O,,,161000,231,activity in 0-25% of administered animals,,activity in 0-25% of administered animals,,Activity [21]: activity in 0-25% of administered animals; Activity [22]: activity in 0-25% of administered animals; Activity [23]: activity in 0-25% of administered animals
Cc1cccc(C)c1NC(=O)c1ccc([N+](=O)[O-])cc1,,++,250,52.3,,Activity at 300 mg/kg,,Activity at 300 mg/kg,Activity [25]: Activity at 300 mg/kg; Activity [26]: Activity at 300 mg/kg
Cc1cccc(C)c1NC(=O)c1ccc(N)cc1 [AMELTOLIDE],Activity at 300 mg/kg,++,,135,Activity at 300 mg/kg,,Activity at 300 mg/kg,Activity at 300 mg/kg,Activity [28]: ++

# Reference: ChEMBL document CHEMBL1131069 (J Med Chem, 1998)
